B1: Nitric oxide synthase, inducible (Mus musculus), P29477 (protein)
chain: MACPWKFLFKVKSYQSDLKEEKDINNNVKKTPCAVLSPTIQDDPKSHQNGSPQLLTGTAQNVPESLDKLHVTSTRPQYVRIKNWGSGEILHDTLHHKATSDFTCKSKSCLGSIMNPKSLTRGPRDKPTPLEELLPHAIEFINQYYGSFKEAKIEEHLARLEAVTKEIETTGTYQLTLDELIFATKMAWRNAPRCIGRIQWSNLQVFDARNCSTAQEMFQHICRHILYATNNGNIRSAITVFPQRSDGKHDFRLWNSQLIRYAGYQMPDGTIRGDAATLEFTQLCIDLGWKPRYGRFDVLPLVLQADGQDPEVFEIPPDLVLEVTMEHPKYEWFQELGLKWYALPAVANMLLEVGGLEFPACPFNGWYMGTEIGVRDFCDTQRYNILEEVGRRMGLETHTLASLWKDRAVTEINVAVLHSFQKQNVTIMDHHTASESFMKHMQNEYRARGGCPADWIWLVPPVSGSITPVFHQEMLNYVLSPFYYYQIEPWKTHIWQNEKLRPRRREIRFRVLVKVVFFASMLMRKVMASRVRATVLFATETGKSEALARDLATLFSYAFNTKVVCMDQYKASTLEEEQLLLVVTSTFGNGDCPSNGQTLKKSLFMLRELNHTFRYAVFGLGSSMYPQFCAFAHDIDQKLSHLGASQLAPTGEGDELSGQEDAFRSWAVQTFRAACETFDVRSKHHIQIPKRFTSNATWEPQQYRLIQSPEPLDLNRALSSIHAKNVFTMRLKSQQNLQSEKSSRTTLLVQLTFEGSRGPSYLPGEHLGIFPGNQTALVQGILERVVDCPTPHQTVCLEVLDESGSYWVKDKRLPPCSLSQALTYFLDITTPPTQLQLHKLARFATDETDRQRLEALCQPSEYNDWKFSNNPTFLEVLEEFPSLHVPAAFLLSQLPILKPRYYSISSSQDHTPSEVHLTVAVVTYRTRDGQGPLHHGVCSTWIRNLKPQDPVPCFVRSVSGFQLPEDPSQPCILIGPGTGIAPFRSFWQQRLHDSQHKGLKGGRMSLVFGCRHPEEDHLYQEEMQEMVRKRVLFQVHTGYSRLPGKPKVYVQDILQKQLANEVLSVLHGEQGHLYICGDVRMARDVATTLKKLVATKLNLSEEQVEDYFFQLKSQKRYHEDIFGAVFSYGAKKGSALEEPKATRL
B2: Nitric oxide synthase 3 (Bos taurus), P29473 (protein)
chain: MGNLKSVGQEPGPPCGLGLGLGLGLCGKQGPASPAPEPSRAPAPATPHAPDHSPAPNSPTLTRPPEGPKFPRVKNWELGSITYDTLCAQSQQDGPCTPRCCLGSLVLPRKLQTRPSPGPPPAEQLLSQARDFINQYYSSIKRSGSQAHEERLQEVEAEVASTGTYHLRESELVFGAKQAWRNAPRCVGRIQWGKLQVFDARDCSSAQEMFTYICNHIKYATNRGNLRSAITVFPQRAPGRGDFRIWNSQLVRYAGYRQQDGSVRGDPANVEITELCIQHGWTPGNGRFDVLPLLLQAPDEAPELFVLPPELVLEVPLEHPTLEWFAALGLRWYALPAVSNMLLEIGGLEFSAAPFSGWYMSTEIGTRNLCDPHRYNILEDVAVCMDLDTRTTSSLWKDKAAVEINLAVLHSFQLAKVTIVDHHAATVSFMKHLDNEQKARGGCPADWAWIVPPISGSLTPVFHQEMVNYILSPAFRYQPDPWKGSATKGAGITRKKTFKEVANAVKISASLMGTLMAKRVKATILYASETGRAQSYAQQLGRLFRKAFDPRVLCMDEYDVVSLEHEALVLVVTSTFGNGDPPENGESFAAALMEMSGPYNSSPRPEQHKSYKIRFNSVSCSDPLVSSWRRKRKESSNTDSAGALGTLRFCVFGLGSRAYPHFCAFARAVDTRLEELGGERLLQLGQGDELCGQEEAFRGWAKAAFQASCETFCVGEEAKAAAQDIFSPKRSWKRQRYRLSTQAEGLQLLPGLIHVHRRKMFQATVLSVENLQSSKSTRATILVRLDTAGQEGLQYQPGDHIGICPPNRPGLVEALLSRVEDPPPPTESVAVEQLEKGSPGGPPPSWVRDPRLPPCTLRQALTFFLDITSPPSPRLLRLLSTLAEEPSEQQELETLSQDPRRYEEWKWFRCPTLLEVLEQFPSVALPAPLLLTQLPLLQPRYYSVSSAPNAHPGEVHLTVAVLAYRTQDGLGPLHYGVCSTWLSQLKTGDPVPCFIRGAPSFRLPPDPYVPCILVGPGTGIAPFRGFWQERLHDIESKGLQPAPMTLVFGCRCSQLDHLYRDEVQDAQERGVFGRVLTAFSREPDSPKTYVQDILRTELAAEVHRVLCLERGHMFVCGDVTMATSVLQTVQRILATEGDMELDEAGDVIGVLRDQQRYHEDIFGLTLRTQEVTSRIRTQSFSLQERHLRGAVPWAFDPPGPDTPGP

Legend:
[1] = substrate: N=C(N)NC[C@H]1C[C@H]1[C@H](N)C(=O)O; assay: (§1) Activity of mouse iNOS by Michaelis-Menten equation analysis
Summary of the method: (§2)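 Murine iNOS kinetics used a hemoglobin capture assay at 30 °C, with no CaCl₂ or calmodulin. The mix held varied substrate concentrations, NADPH, 0.125 mg/mL ferrous hemoglobin-A₀ and H₄B in 100 mM HEPES (pH 7.5), and enzyme addition started it. Absorbance at 401 nm tracked NO-mediated hemoglobin oxidation. Km and kcat were obtained by nonlinear Michaelis–Menten regression of activity against substrate concentration.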

[2] = substrate: N=C(N)NC[C@H]1C[C@@H]1[C@H](N)C(=O)O; assay: as §1; summary of the method: as §2
[3] = substrate: N=C(N)NCCC[C@H](N)C(=O)O; assay: as §1; summary of the method: as §2
[4] = substrate: N=C(N)NC[C@H]1C[C@H]1[C@H](N)C(=O)O; assay: (§3) Ratio of Kcat to Km for mouse iNOS by Michaelis-Menten equation analysis; summary of the method: as §2
[5] = substrate: N=C(N)NC[C@H]1C[C@@H]1[C@H](N)C(=O)O; assay: as §3; summary of the method: as §2
[6] = substrate: N=C(N)NCCC[C@H](N)C(=O)O; assay: as §3; summary of the method: as §2
[7] = substrate: N=C(N)NC[C@H]1C[C@H]1[C@H](N)C(=O)O; assay: (§4) Activity of bovine eNOS by Michaelis-Menten equation analysis; conditions: Bos taurus
Summary of the method: (§5)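 Bovine eNOS run as a hemoglobin capture assay at 30 °C. The mix held varied substrate concentrations, 1.0 mM CaCl₂, 600 unit/mL calmodulin, NADPH, 0.125 mg/mL ferrous hemoglobin-A₀ and H₄B in 100 mM HEPES (pH 7.5). Enzyme addition started the reaction, and NO-driven hemoglobin oxidation was followed at 401 nm. Km and kcat came from a nonlinear Michaelis–Menten fit of activity versus substrate concentration.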

[8] = substrate: N=C(N)NC[C@H]1C[C@@H]1[C@H](N)C(=O)O; assay: as §4; conditions: Bos taurus; summary of the method: as §5
[9] = substrate: N=C(N)NCCC[C@H](N)C(=O)O; assay: as §4; conditions: Bos taurus; summary of the method: as §5
[10] = substrate: N=C(N)NC[C@H]1C[C@H]1[C@H](N)C(=O)O; assay: (§6) Ratio of Kcat to Km for bovine eNOS by Michaelis-Menten equation analysis; conditions: Bos taurus; summary of the method: as §5
[11] = substrate: N=C(N)NC[C@H]1C[C@@H]1[C@H](N)C(=O)O; assay: as §6; conditions: Bos taurus; summary of the method: as §5
[12] = substrate: N=C(N)NCCC[C@H](N)C(=O)O; assay: as §6; conditions: Bos taurus; summary of the method: as §5

| Protein | Km [1] | Km [2] | Km [3] | kcat/Km [4] | kcat/Km [5] | kcat/Km [6] | Km [7] | Km [8] | Km [9] | kcat/Km [10] | kcat/Km [11] | kcat/Km [12] |
| --- | --- | --- | --- | --- | --- | --- | --- | --- | --- | --- | --- | --- |
| B1 | 582 µM | 20 µM | 9.5 µM | 3 s⁻¹ mM⁻¹ | 99 s⁻¹ mM⁻¹ | 110 s⁻¹ mM⁻¹ | – | – | – | – | – | – |
| B2 | – | – | – | – | – | – | 163 µM | 3.6 µM | 1.1 µM | 0.92 s⁻¹ mM⁻¹ | 42 s⁻¹ mM⁻¹ | 73 s⁻¹ mM⁻¹ |
